Experiments:
[1] = AUC in dog at 0.1 mg/kg, po; type: ADME, organism-based, Canis lupus familiaris; design: dose 0.1 mg/kg; conditions: in vivo
[2] = target: T1, Sphingosine 1-phosphate receptor 1 (Homo sapiens, UniProt P21453); assay: Agonist activity at human S1P1 assessed as stimulation of cAMP accumulation; type: functional
[3] = Oral bioavailability in cynomolgus monkey at 0.5 mg/kg; type: ADME, organism-based, Macaca fascicularis; conditions: in vivo
[4] = Protein binding in rat assessed as bound fraction; type: ADME; conditions: read-out: PB (converted)
Homo sapiens = organism: Homo sapiens; assay: Inhibition of calcium channel (unknown origin) at 10 uM by patch clamp technique relative to control
[5] = Clearance in rat at 1 mg/kg, po or 1 mg/kg, iv; type: ADME, organism-based; conditions: in vivo
[6] = Cmax in rat at 1 mg/kg, po or 1 mg/kg, iv; type: ADME, organism-based; design: dose 1 mg/kg; conditions: in vivo
[7] = Metabolic stability in monkey assessed as half-life; type: ADME, Macaca mulatta; conditions: rhesus monkey
[8] = target: T2, Nuclear receptor subfamily 1 group I member 2 (Homo sapiens, UniProt O75469); assay: Transactivation of PXR (unknown origin); type: ADME
T2 sequence (O75469 whole entry): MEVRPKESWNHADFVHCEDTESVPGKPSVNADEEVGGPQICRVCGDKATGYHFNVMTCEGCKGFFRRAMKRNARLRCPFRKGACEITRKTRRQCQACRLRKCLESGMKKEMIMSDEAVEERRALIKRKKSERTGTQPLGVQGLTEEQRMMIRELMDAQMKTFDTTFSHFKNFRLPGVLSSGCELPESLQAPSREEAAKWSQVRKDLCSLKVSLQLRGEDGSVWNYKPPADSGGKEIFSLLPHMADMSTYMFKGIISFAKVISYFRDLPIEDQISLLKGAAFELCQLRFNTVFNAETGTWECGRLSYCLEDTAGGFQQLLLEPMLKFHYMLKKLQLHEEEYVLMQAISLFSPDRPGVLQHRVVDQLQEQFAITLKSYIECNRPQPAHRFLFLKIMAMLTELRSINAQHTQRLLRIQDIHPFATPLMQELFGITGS

[9] = Half-life in rat at 1 mg/kg, po or 1 mg/kg, iv; type: ADME, organism-based; conditions: in vivo
[10] = Oral bioavailability in mouse at 5 mg/kg; type: ADME, organism-based; conditions: in vivo
Rattus norvegicus [11] = assay: Antiarthritic activity in Lewis rat model of Complete Freund's adjuvant-induced arthritis assessed as reduction in paw swelling administered orally once daily for 21 days after CFA injection and measured weekly three times upto day 21 by water displacement plethysmometer; type: functional, organism-based; conditions: 504 h
Outline: (§1)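 Male Lewis rats, 200−225 g, n = 8 per group. Immunized at the tail base with 100 μL of 10 mg/mL ground Mycobacterium butyricum in incomplete Freund's adjuvant. Oral dosing once daily in PEG300 vehicle from the day of immunization for 21 days, at 0.03, 0.1 or 1.0 mg/kg. Dexamethasone 0.1 mg/kg PO QD as positive control. Paw volume by water displacement plethysmometry, day 7 to day 21.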

Cytochrome P450 2D6 = Cytochrome P450 2D6 (Homo sapiens, UniProt P10635); assay: Inhibition of CYP2D6 (unknown origin); type: ADME
Chain of Cytochrome P450 2D6 (P10635 whole entry): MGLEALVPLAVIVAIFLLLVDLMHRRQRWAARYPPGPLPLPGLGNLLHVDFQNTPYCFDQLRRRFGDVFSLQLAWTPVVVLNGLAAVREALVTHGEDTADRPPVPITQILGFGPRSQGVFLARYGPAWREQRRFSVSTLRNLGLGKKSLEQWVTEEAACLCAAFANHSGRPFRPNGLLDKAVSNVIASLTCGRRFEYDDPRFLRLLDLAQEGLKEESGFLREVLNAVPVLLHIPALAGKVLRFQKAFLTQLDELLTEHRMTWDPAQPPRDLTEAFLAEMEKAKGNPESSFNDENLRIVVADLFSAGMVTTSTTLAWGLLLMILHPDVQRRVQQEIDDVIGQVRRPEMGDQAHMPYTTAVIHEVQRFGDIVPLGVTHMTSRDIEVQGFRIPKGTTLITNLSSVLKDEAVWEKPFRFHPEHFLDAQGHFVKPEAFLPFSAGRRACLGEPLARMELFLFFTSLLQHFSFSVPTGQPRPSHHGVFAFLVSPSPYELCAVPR

Rattus norvegicus [12] = assay: Antiarthritic activity in Lewis rat model of Complete Freund's adjuvant-induced arthritis assessed as reduction in paw swelling at 0.1 mg/kg, po qd administered for 21 days after CFA injection and measured weekly three times upto day 21 by water displacement plethysmometry; type: functional; design: scale not given: the % may be the effect or the level left; conditions: time 21 day; outline: as §1
[13] = Half-life in mouse at 5 mg/kg, po or 2 mg/kg, iv; type: ADME, organism-based; conditions: in vivo
[14] = Tmax in dog at 0.1 mg/kg, po or 0.1 mg/kg, iv; type: ADME, organism-based, Canis lupus familiaris; conditions: in vivo
Cytochrome P450 2C9 = Cytochrome P450 2C9 (Homo sapiens, UniProt P11712); assay: Inhibition of CYP2C9 (unknown origin); type: ADME
Chain of Cytochrome P450 2C9 (P11712 whole entry): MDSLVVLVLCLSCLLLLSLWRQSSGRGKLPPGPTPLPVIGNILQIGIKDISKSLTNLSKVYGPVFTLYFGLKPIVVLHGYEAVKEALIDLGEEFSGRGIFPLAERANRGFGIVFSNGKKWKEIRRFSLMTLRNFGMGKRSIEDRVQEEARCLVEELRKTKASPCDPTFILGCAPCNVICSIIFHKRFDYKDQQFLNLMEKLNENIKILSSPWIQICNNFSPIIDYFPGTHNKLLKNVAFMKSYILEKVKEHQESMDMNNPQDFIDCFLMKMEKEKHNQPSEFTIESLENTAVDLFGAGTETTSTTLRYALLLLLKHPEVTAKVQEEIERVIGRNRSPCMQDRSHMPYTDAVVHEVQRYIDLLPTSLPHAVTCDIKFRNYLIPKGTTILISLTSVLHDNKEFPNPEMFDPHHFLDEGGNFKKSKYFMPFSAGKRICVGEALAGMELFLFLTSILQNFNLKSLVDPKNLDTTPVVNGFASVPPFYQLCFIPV

[15] = target: T1, Sphingosine 1-phosphate receptor 1; assay: Agonist activity at human S1P1 assessed as stimulation of cAMP accumulation relative to control; type: functional; conditions: filed as agonist
[16] = AUC in rat at 1 mg/kg, po; type: ADME, organism-based; design: dose 1 mg/kg; conditions: in vivo
[17] = Tmax in cynomolgus monkey at 0.5 mg/kg, po or 0.5 mg/kg, iv; type: ADME, organism-based, Macaca fascicularis; conditions: in vivo
[18] = target: Sphingosine 1-phosphate receptor 3 (Homo sapiens, UniProt Q99500); assay: Agonist activity at human S1P3 expressed in CHO cell membranes assessed as stimulation of [35S]-GTPgamma-S binding measured after 45 mins by liquid scintillation counting method; design: species or system Cell membrane
Chain of Sphingosine 1-phosphate receptor 3 (Q99500 whole entry): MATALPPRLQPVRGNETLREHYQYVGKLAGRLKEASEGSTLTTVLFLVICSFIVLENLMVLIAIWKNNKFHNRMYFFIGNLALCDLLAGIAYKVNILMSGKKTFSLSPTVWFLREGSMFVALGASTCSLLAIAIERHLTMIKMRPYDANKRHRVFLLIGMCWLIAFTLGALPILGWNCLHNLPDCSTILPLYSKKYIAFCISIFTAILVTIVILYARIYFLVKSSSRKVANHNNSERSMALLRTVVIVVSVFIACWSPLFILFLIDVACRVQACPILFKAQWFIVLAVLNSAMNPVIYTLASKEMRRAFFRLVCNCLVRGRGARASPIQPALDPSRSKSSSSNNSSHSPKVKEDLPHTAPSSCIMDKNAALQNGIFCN

Rattus norvegicus [19] = assay: Reduction in circulating lymphocytes count in Lewis rat blood at 1 mg/kg, po measured at 4 hrs by hematology analyzer based analysis; type: functional; design: scale not given: the % may be the effect or the level left
Outline: (§2)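 Lewis rats were given an oral dose as a solution or suspension in PEG300, with controls receiving vehicle only. Blood was taken by retro-orbital bleeding under isoflurane at 4 and 24 h. Lymphocytes were counted on a hematology analyzer. Reduction is relative to the vehicle group, averaged over the animals in each group (n = 3−4).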

[20] = target: Sphingosine 1-phosphate receptor 1 (Rattus norvegicus, UniProt P48303); assay: Agonist activity at rat S1P1 expressed in CHO cell membranes assessed as stimulation of [35S]-GTPgamma-S binding measured after 45 mins by liquid scintillation counting method; design: species or system Cell membrane
Chain of Sphingosine 1-phosphate receptor 1 (Rattus norvegicus, UniProt P48303) (P48303 whole entry): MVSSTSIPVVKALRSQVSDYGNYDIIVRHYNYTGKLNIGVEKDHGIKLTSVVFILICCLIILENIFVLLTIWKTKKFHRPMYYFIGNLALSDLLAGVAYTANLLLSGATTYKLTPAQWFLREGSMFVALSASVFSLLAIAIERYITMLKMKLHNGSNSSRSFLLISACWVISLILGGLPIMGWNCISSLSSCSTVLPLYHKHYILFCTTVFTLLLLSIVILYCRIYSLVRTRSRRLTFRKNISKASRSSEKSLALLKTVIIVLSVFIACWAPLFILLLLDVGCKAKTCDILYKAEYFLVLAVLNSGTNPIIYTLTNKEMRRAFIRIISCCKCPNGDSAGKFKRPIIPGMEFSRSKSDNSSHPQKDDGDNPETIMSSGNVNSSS
Outline: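 S1P1/CHO cell membranes at 3 μg protein/well with 3-fold compound dilutions. [35S]GTPγS 0.2 nM final, 45 min at room temperature. Filter-plate capture, water washes, scintillation counting. EC50 taken at 50% of each compound's own Ymax.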

Cytochrome P450 3A4 = Cytochrome P450 3A4 (Homo sapiens, UniProt P08684); assay: Inhibition of CYP3A4 (unknown origin) using 7-benzyloxy resorufin as substrate; type: ADME
Chain of Cytochrome P450 3A4 (P08684 whole entry): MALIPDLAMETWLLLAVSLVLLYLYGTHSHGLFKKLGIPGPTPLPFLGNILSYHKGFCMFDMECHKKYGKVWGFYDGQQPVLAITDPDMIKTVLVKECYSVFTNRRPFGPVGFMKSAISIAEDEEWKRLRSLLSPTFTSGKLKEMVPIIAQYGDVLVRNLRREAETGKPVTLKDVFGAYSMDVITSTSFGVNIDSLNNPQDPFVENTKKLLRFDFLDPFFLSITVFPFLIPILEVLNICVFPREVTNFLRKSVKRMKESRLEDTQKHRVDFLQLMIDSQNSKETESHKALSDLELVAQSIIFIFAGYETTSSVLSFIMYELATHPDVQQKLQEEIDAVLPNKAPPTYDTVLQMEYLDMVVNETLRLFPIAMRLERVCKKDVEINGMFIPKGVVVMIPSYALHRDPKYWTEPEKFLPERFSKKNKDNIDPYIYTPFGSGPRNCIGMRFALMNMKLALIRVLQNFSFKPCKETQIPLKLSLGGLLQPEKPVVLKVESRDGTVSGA

[21] = Permeability of compound at pH 5.5 by PAMPA; type: ADME; conditions: read-out: permeability
[22] = Protein binding in dog assessed as bound fraction; type: ADME, Canis lupus familiaris; conditions: read-out: PB (converted)
[23] = Metabolic stability in human assessed as half-life; type: ADME
[24] = Half-life in dog at 0.1 mg/kg, po or 0.1 mg/kg, iv; type: ADME, organism-based, Canis lupus familiaris; conditions: in vivo
[25] = Metabolic stability in mouse assessed as half-life; type: ADME
Rattus norvegicus [26] = assay: Reduction in circulating lymphocytes count in Lewis rat blood administered orally measured at 4 to 24 hrs by hematology analyzer based analysis; type: functional, organism-based; outline: as §2
Cytochrome P450 2B6 = target: T3, Cytochrome P450 2B6 (Homo sapiens, UniProt P20813); assay: Inhibition of CYP2B6 (unknown origin); type: ADME
T3 sequence (P20813 whole entry): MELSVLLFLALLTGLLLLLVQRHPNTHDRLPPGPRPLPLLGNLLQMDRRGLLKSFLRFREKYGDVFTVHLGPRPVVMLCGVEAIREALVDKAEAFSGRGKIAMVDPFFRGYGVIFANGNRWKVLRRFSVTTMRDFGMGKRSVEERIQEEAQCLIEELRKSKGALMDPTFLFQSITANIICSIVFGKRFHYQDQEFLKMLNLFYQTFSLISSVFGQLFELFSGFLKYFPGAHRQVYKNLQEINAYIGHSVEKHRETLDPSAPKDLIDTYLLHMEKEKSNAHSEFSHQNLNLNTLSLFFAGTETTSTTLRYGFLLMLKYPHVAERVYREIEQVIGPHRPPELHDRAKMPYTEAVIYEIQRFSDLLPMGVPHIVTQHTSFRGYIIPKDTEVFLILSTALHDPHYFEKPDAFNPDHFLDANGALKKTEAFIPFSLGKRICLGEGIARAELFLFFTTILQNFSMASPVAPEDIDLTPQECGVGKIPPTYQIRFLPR

T1 sequence (P21453 whole entry): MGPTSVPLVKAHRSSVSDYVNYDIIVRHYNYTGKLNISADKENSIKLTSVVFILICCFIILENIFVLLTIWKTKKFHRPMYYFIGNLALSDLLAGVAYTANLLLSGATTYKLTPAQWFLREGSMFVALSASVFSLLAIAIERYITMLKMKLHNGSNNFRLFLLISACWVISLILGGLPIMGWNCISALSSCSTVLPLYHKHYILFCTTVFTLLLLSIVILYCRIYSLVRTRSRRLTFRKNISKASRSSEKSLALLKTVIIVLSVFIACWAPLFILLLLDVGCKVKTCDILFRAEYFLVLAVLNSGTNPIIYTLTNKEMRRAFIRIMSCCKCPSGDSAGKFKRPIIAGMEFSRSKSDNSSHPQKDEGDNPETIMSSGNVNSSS

With `O=C(O)C1CN(Cc2ccc3c(c2)CCc2c-3noc2-c2onc(-c3ccccc3)c2C(F)(F)F)C1` the AUC [1] was 2.3 µM·h, the EC50 [2] was 0.032 nM and the bioavailability [3] was 80%. The fraction unbound [4] was 0.004, the inhibition (Homo sapiens) was 11% and the clearance [5] was 8.5 mL/min/kg. The Cmax [6] was 140 nM, the half-life [7] was greater than 120 min and the EC50 [8] was greater than 50 µM. The half-life [9] was 474 min, the F [10] was 80% and the EC50 (Rattus norvegicus [11]) was 24 nM. For the same compound, the IC50 (Cytochrome P450 2D6) was greater than 40 µM, the Activity (Rattus norvegicus [12]) was greater than 50% and the half-life [13] was 900 min. The Tmax [14] was 8 h, the IC50 (Cytochrome P450 2C9) was greater than 40 µM and the Emax [15] was 93%. For the same compound, the AUC [16] was 1.5 µM·h, the Tmax [17] was 4 h and the EC50 [18] was 4.4 µM. The Activity (Rattus norvegicus [19]) was 83%, the EC50 [20] was 0.31 nM and the IC50 (Cytochrome P450 3A4) was greater than 40 µM. The Papp [21] was 26 ×10⁻⁶ cm/s, the fraction unbound [22] was 0.005 and the half-life [23] was greater than 120 min. For the same compound, the half-life [24] was 1390 min, the half-life [25] was greater than 120 min and the EC50 (Rattus norvegicus [26]) was 2.5 nM. It also gave an IC50 (Cytochrome P450 2B6) greater than 40 µM.

From ChEMBL document CHEMBL4680083, “Identification of Tricyclic Agonists of Sphingosine-1-phosphate Receptor 1 (S1P) Employing Ligand-Based Drug Design” (J Med Chem, 2016)
